inhibition, EC50 and Activity data for 11 compounds are collected here from ChEMBL document CHEMBL4609998 (Bioorg Med Chem, 2020).

Molecules are shown by their SMILES. Active and inactive are the calls of the source. The calls are words filed in the database; no cut-off is given here.

The species named for one test is Homo sapiens. Nature of the test: Antiproliferative activity against human G317 cell spheroid assessed as reduction in cell viability incubated for 8 days. The format is functional. The method in brief: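 G317 patient-derived glioma cells (4 × 10^3) spun into ultra-low attachment round-bottom wells (1000g, 4 °C, 10 min), left 2 days to form spheroids, then exposed to inhibitors at 4 concentrations from 10 nM to 10 μM for 8 days. Imaged on day 10; spheroid area quantified by image analysis. Mean ± SEM of 6 spheroids from two cultures.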

In test [1] the test system is U-87 MG. Nature of the test: Antiproliferative activity against human U87 cells assessed as reduction in cell viability at 3 to 300 uM incubated for 5 days by Prestoblue reagent based assay. The format is functional. The note with it: U-87MG ATCC. The method in brief: (§1)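 Library screen: U87 (1 × 10^3/well) and T98 (5 × 10^2/well) cells seeded 48 h ahead, then exposed for 5 d to three concentrations (3, 30 and 300 μM). Viability by PrestoBlue; EC50 derived from the resulting dose-response curves. Means of three independent experiments in triplicate.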

For test [2], the system named is U-87 MG. Nature of the test: Antiproliferative activity against human U87 cells assessed as reduction in cell viability incubated for 5 days by Prestoblue reagent based assay. Format: functional, U-87MG ATCC. The note with it: 120 h. The method in brief:
(§2)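 Glioma lines in DMEM/10% FBS/2 mM glutamine: U87 at 1 × 10^3 and T98 at 5 × 10^2 cells/well, incubated 48 h, then treated over 1–30,000 nM for 5 d. PrestoBlue viability; EC50 calculated from dose-response curves. Mean ± SEM, 3 independent experiments in triplicate.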

Test [3] concerns T98. Nature of the test: Antiproliferative activity against human T98 cells assessed as reduction in cell viability incubated for 5 days by Prestoblue reagent based assay. Format: functional. The note with it: T98, 120 h. The method in brief: as §2
Test [4] deals with T98. Nature of the test: Antiproliferative activity against human T98 cells assessed as reduction in cell viability at 3 to 300 uM incubated for 5 days by Prestoblue reagent based assay. Format: functional. The method in brief: as §1
In test [5] the test system is T98. Nature of the test: Antiproliferative activity against human T98 cells assessed as reduction in cell viability at 1 to 30000 nM incubated for 5 days by Prestoblue reagent based assay. Format: functional. The method in brief: as §2
Test [6] has as its system U-87 MG. Nature of the test: Antiproliferative activity against human U87 cells assessed as reduction in cell viability at 1 to 30000 nM incubated for 5 days by Prestoblue reagent based assay. Format: functional. Conditions: U-87MG ATCC. The method in brief:
as §2

The test system of test [7] is T98. Nature of the test: Synergistic antiproliferative activity against human T98 cells assessed as reduction in cell viability at 100 nM in presence of GDC0941 incubated for 5 days by Prestoblue reagent based assay. Format: functional.
For test [8], the system named is U-87 MG. Nature of the test: Antiproliferative activity against human U87 cells assessed as reduction in cell viability at 1 to 1000 nM incubated for 5 days by Prestoblue reagent based assay. The format is functional. The note with it: U-87MG ATCC. The method in brief:
(§3)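 U87 (1 × 10^3/well) or T98 (5 × 10^2/well) cells, grown in DMEM with 10% FBS and 2 mM glutamine, plated 48 h before dosing at 1–1,000 nM. Viability read with PrestoBlue at day 5; EC50 values taken from dose-response curves. Mean ± SEM, three independent experiments in triplicate.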

For test [9], the system named is T98. Nature of the test: Antiproliferative activity against human T98 cells assessed as reduction in cell viability at 1 to 1000 nM incubated for 5 days by Prestoblue reagent based assay. Format: functional. The method in brief:
as §3

Test [10] deals with U-87 MG. Nature of the test: Synergistic antiproliferative activity against human U87 cells assessed as reduction in cell viability at 10 to 1000 nM in presence of GDC0941 incubated for 5 days by Prestoblue reagent based assay. Format: functional. Conditions: U-87MG ATCC.
The subject of test [11] is T98. Nature of the test: Synergistic antiproliferative activity against human T98 cells assessed as reduction in cell viability at 10 to 1000 nM in presence of GDC0941 incubated for 5 days by Prestoblue reagent based assay. Format: functional.

As for `CCc1c2c(nc3ccc(O)cc13)-c1cc3c(c(=O)n1C2)COC(=O)[C@]3(O)CC`, in the test filed under Homo sapiens, the inhibition result is “Dose-dependent effect”.
A word on the EC50: it is the concentration at which the effect is half-maximal. With `Nc1nc2cc(-c3nn(C[C@H]4CCCO4)c4ncnc(N)c34)ccc2o1`, the inhibition entry in the test with U-87 MG [1] and with T98 [4] was “Active” throughout. Moreover, the EC50 in the test with U-87 MG [2] and in the test with T98 [3] was 0.1 to 0.15 µM in each case.
For `Nc1ncnc2c1c(-c1cnc3[nH]ccc3c1)nn2CC1CCCC1`, the inhibition entry with T98 [5] and in the test on U-87 MG [6] was “Active” throughout.
On to `CCOC(Cn1nc(-c2ccc3oc(N)nc3c2)c2c(N)ncnc21)OCC`, for which the inhibition result in the test on U-87 MG [1], with T98 [4], in the test on U-87 MG [8] and in the test on T98 [9] was “Active” each time. The concentration giving a half-maximal response (EC50) in the test with U-87 MG [2] and in the test with T98 [3] was 0.1 to 0.15 µM in each case. Besides, the result in the test on T98 [7] was Active. Besides, the inhibition entry in the test listed under Homo sapiens is “Dose-dependent effect”.
Turning to `Nc1nc2cc(-c3nn(CC4CCCC4)c4ncnc(N)c34)ccc2o1`, the inhibition entry with U-87 MG [1], in the test on T98 [4], with U-87 MG [8] and in the test with T98 [9] was “Active” in each case. In addition, the inhibition entry in the test filed under Homo sapiens was “Dose-dependent effect”. Further, the outcome in the test with U-87 MG [10] and in the test with T98 [11] was Active.
For the compound `Nc1nc2cc(-c3nn(C[C@@H]4CCCO4)c4ncnc(N)c34)ccc2o1`, the inhibition result in the test on U-87 MG [1] and in the test on T98 [4] was “Active” throughout. The half-maximal effective concentration (EC50) with U-87 MG [2] and in the test with T98 [3] was 0.1 to 0.15 µM each time.
As for `Nc1nc2cc(-c3nn(CC4CCCO4)c4ncnc(N)c34)ccc2o1` (stereo unspecified), the inhibition entry in the test on U-87 MG [1] and with T98 [4] was “Active” throughout. The 50% effective concentration (EC50) in the test on U-87 MG [2] and in the test with T98 [3] was 0.1 to 0.15 µM throughout.
On to `Nc1nc2cc(-c3nn(CC4OCCO4)c4ncnc(N)c34)ccc2o1`, for which the inhibition result with U-87 MG [1] and in the test with T98 [4] was “Active” in each case. The 50% effective concentration (EC50) in the test on U-87 MG [2] and with T98 [3] was 0.1 to 0.15 µM throughout.
Regarding `COC(Cn1nc(-c2ccc3oc(N)nc3c2)c2c(N)ncnc21)OC`, the inhibition result in the test with U-87 MG [1] and in the test with T98 [4] was “Active” throughout. Besides, the EC50 in the test with U-87 MG [2] and in the test on T98 [3] was 0.1 to 0.15 µM each time.
As to `CC(C)n1nc(-c2ccc3oc(N)nc3c2)c2c(N)ncnc21`, in the test listed under Homo sapiens, the inhibition result is “Dose-dependent effect”.
For the compound `CNc1ncc2c(-c3ccc4oc(N)nc4c3)nn(CC3CCCC3)c2n1`, the inhibition entry in the test with T98 [5] and in the test on U-87 MG [6] was “Active” throughout.
